# Laboratory results as given in PubChem BioAssay.
# Active and inactive are the calls of the source.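 Rule for the calls, unless noted: active = viability at or under a set limit in both replicates, limit being median viability minus 3 SD (cut at about 48% in these data, passing the limit was not always enough); inconclusive = at or under the limit in just one replicate; inactive = at or above the limit in both replicates.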
# Columns and labels:
# [1] = Her2 expression decrease, cell viability multiplex – SKBR3 breast tumor cells, AlphaScreen, ATP viability, primary screen (AID 461;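 active = Her2 level under about 52% in both replicate screens, with viability over 70% of control, limit read from the data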;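 for Her2 level: lower value means less Her2 protein in the cells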;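 for viability: percent of carrier control wells set as 100% viability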); settings: SKBR3 Her2 protein level, 18-24 h, measured here: SKBR3 viability, ATP luminescence, at 10 µM
# [2] = molecular target: Receptor tyrosine-protein kinase erbB-2 (Homo sapiens) (UniProt P04626); assay: as above; settings: 18-24 h, at 10 µM, stronger effect = lower value
# [3] = reduced viability of SK-BR-3 breast cancer cells – cell-based, 24 h, human, pilot screen (AID 572;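 active = viability at or below 10% of carrier control in both of two separate runs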;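 note: compound exposure lasted between 18 and 24 h rather than exactly 24 h; 100% = carrier-treated control wells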); settings: SK-BR-3 viability, CellTiter-Glo luminescence, at 10 µM, stronger effect = lower value
# [4] = HUVEC growth inhibition – cell-based, human, primary screen (AID 575;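 active = viability at or below 30% in both replicate assays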;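 note: 100% = median of untreated cell wells with 0.1% DMSO on each plate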); settings: HUVEC proliferation, CellTiter-Glo luminescence, 72 h; at 10 µM; stronger effect = lower value
# How it was run: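 System: primary human umbilical vein endothelial cells; Quantity: 1250 endothelial cells in each well; Buffer or medium: supplemented EBM, 2% fetal bovine serum; Doses: one dose, 10 µM final, 0.1% DMSO; Incubation: 72 h compound incubation; Technique: ATP-based CellTiter-Glo luminescent read; Evaluation: percent of median DMSO-control luminescence; Controls: vehicle and MePR control wells.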
# [5] = H69AR cell proliferation blockers – human, duplicate replicates, primary screen (AID 580); settings: H69AR lung tumor cells viability, ATP luminescence, 72 h; at 10 µM; stronger effect = lower value;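 note: 100% = mean luminescence of untreated wells and 0% = no signal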
# [6] = MRP1 drug-resistance reversers in H69AR cells – cell-based, doxorubicin co-treatment, pilot screen (AID 601;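 active = viability loss from added drug above about 55%, and viability with drug at most 40%, in both replicates, limit read from the data, passing the limit was not always enough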); settings: CellTiter-Glo, 72 h, at 10 µM; for differential viability (reversal): stronger effect = higher value
# [7] = yeast transport mutant growth inhibition pilot in 384-well plates, post-Golgi transport modulator project (AID 636; in the data active = inhibition above about 31%); settings: absorbance 615 nm, about 18 h, stronger effect = higher value
# [8] = growth suppression of yeast trafficking mutant, preliminary HTS, modulators of trafficking downstream of Golgi apparatus project, 1536-format plate, OD 615 nm (AID 637; in the data active = inhibition above about 30%); settings: yeast transport mutant growth, absorbance 615 nm, 18 h; stronger effect = higher value
# [9] = H69AR cells + 2 uM doxorubicin, measured here: viability with 2 uM doxorubicin, stronger effect = lower value
# [10] = H69AR cells, compound alone cytotoxicity
# Sequence of Receptor tyrosine-protein kinase erbB-2 (Homo sapiens) (P04626 whole entry, looked up): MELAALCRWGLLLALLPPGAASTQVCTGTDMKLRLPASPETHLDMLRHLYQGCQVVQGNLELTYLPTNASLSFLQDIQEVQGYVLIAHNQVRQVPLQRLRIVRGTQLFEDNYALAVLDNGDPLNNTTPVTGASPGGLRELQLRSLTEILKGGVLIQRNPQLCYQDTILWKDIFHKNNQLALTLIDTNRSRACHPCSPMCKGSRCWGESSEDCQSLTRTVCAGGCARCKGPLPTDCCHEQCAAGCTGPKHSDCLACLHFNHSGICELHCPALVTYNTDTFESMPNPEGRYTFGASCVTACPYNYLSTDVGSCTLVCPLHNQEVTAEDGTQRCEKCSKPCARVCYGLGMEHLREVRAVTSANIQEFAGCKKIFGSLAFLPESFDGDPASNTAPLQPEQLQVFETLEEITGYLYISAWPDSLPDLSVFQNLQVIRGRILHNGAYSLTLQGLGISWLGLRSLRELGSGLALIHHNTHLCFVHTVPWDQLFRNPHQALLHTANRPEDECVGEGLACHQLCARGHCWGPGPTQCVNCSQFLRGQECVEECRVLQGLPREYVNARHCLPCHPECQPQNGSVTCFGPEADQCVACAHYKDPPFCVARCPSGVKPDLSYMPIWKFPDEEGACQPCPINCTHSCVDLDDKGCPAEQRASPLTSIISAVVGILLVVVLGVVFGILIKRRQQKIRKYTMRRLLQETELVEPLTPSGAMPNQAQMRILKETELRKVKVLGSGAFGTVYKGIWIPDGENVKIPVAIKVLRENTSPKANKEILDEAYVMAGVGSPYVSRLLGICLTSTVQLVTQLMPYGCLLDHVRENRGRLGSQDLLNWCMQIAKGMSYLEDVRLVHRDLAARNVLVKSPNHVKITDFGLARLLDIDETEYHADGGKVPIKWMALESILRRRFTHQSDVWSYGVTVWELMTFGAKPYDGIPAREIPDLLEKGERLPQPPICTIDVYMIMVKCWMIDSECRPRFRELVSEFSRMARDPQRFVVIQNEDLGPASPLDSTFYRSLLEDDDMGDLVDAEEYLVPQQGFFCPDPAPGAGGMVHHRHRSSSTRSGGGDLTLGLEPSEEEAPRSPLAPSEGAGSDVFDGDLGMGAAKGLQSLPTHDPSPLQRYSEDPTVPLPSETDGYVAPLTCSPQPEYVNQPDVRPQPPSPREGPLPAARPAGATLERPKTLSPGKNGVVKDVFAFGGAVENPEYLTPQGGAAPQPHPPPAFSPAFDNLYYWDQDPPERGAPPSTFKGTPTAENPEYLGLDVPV
compound,measurement,setting,value
CCOc1ccc(Cc2nn[nH]n2)cc1,viability,[1],86.5%
same,Her2 level,[2],84.5% (inactive)
same,viability,[3],86.5% (inactive)
same,viability,[4],108% (inactive)
same,viability,[5],101% (inactive)
same,differential viability (reversal),[6]; H69AR cells + 2 uM doxorubicin,5.14% (inactive)
same,viability,[6]; [9],96.3%
same,viability,[6]; [10],101%
same,inhibition,[7],-5.89% (inactive)
same,inhibition,[8],-3.49% (inactive)
CCC(=O)c1ccc(OC(=O)c2ccc(Br)o2)cc1,viability,[1],102%
same,Her2 level,[2],78.5% (inactive)
same,viability,[3],102% (inactive)
same,viability,[4],98% (inactive)
same,viability,[5],108% (inactive)
same,differential viability (reversal),[6]; H69AR cells + 2 uM doxorubicin,8.45% (inactive)
same,viability,[6]; [9],99.9%
same,viability,[6]; [10],108%
same,inhibition,[7],-4.67% (inactive)
same,inhibition,[8],8.2% (inactive)
CCOc1ccc(NC(=O)CN2CCN(CC(=O)Nc3ccc(F)c(F)c3)CC2)cc1,viability,[1],95%
same,Her2 level,[2],102% (inactive)
same,viability,[3],95% (inactive)
same,viability,[4],89.3% (inactive)
same,viability,[5],79.8% (inactive)
same,differential viability (reversal),[6]; H69AR cells + 2 uM doxorubicin,22.7% (inactive)
same,viability,[6]; [9],57.1%
same,viability,[6]; [10],79.8%
same,inhibition,[7],-3.6% (inactive)
same,inhibition,[8],4.92% (inactive)
CCCCOc1ccc(CSc2n[nH]c(C)n2)cc1,viability,[1],83.5%
same,Her2 level,[2],99.5% (inactive)
same,viability,[3],83.5% (inactive)
same,viability,[4],103% (inactive)
same,viability,[5],100% (inactive)
same,differential viability (reversal),[6]; H69AR cells + 2 uM doxorubicin,10.7% (inactive)
same,viability,[6]; [9],89.7%
same,viability,[6]; [10],100%
same,inhibition,[7],-1.22% (inactive)
same,inhibition,[8],-0.49% (inactive)
c1ccc(-n2c(Sc3cnccn3)nnc2-c2cccs2)cc1,viability,[1],114%
same,Her2 level,[2],109% (inactive)
same,viability,[3],114% (inactive)
same,viability,[4],89.1% (inactive)
same,viability,[5],95.8% (inactive)
same,differential viability (reversal),[6]; H69AR cells + 2 uM doxorubicin,7.33% (inactive)
same,viability,[6]; [9],88.5%
same,viability,[6]; [10],95.8%
same,inhibition,[7],-5.41% (inactive)
same,inhibition,[8],-3.49% (inactive)
CCOc1ccc(C(=O)N(Cc2ccc(N(C)C)cc2)C2CCS(=O)(=O)C2)cc1 (stereo not given),viability,[1],114%
same,Her2 level,[2],121% (inactive)
same,viability,[3],114% (inactive)
same,viability,[4],101% (inactive)
same,viability,[5],88.1% (inactive)
same,differential viability (reversal),[6]; H69AR cells + 2 uM doxorubicin,-16.6% (inactive)
same,viability,[6]; [9],105%
same,viability,[6]; [10],88.1%
same,inhibition,[7],-1.18% (inactive)
same,inhibition,[8],2.79% (inactive)
CC(C)C1Cc2c(C#N)c(N)sc(=S)c2CO1 (stereo not given),viability,[1],85%
same,Her2 level,[2],108% (inactive)
same,viability,[3],85% (inactive)
same,viability,[4],64.2% (inactive)
same,viability,[5],93.9% (inactive)
same,differential viability (reversal),[6]; H69AR cells + 2 uM doxorubicin,-2.34% (inactive)
same,viability,[6]; [9],96.2%
same,viability,[6]; [10],93.9%
same,inhibition,[7],-4.03% (inactive)
same,inhibition,[8],-2.13% (inactive)
CCOc1ccc(S(=O)(=O)N2CCN(C(=O)c3cccn3C)CC2)cc1,viability,[1],101%
same,Her2 level,[2],78.5% (inactive)
same,viability,[3],101% (inactive)
same,viability,[4],101% (inactive)
same,viability,[5],97.3% (inactive)
same,differential viability (reversal),[6]; H69AR cells + 2 uM doxorubicin,9.79% (inactive)
same,viability,[6]; [9],87.5%
same,viability,[6]; [10],97.3%
same,inhibition,[7],-9.04% (inactive)
same,inhibition,[8],-2.86% (inactive)
COc1ccc(NC(=O)c2cc(C(C)C)on2)c(OC)c1,viability,[1],93.5%
same,Her2 level,[2],85.5% (inactive)
same,viability,[3],93.5% (inactive)
same,viability,[4],79.5% (inactive)
same,viability,[5],88% (inactive)
same,differential viability (reversal),[6]; H69AR cells + 2 uM doxorubicin,-2.67% (inactive)
same,viability,[6]; [9],90.6%
same,viability,[6]; [10],88%
same,inhibition,[7],0.51% (inactive)
same,inhibition,[8],-2% (inactive)
O=C(c1ccccc1)c1ccc(N2CCOCC2)c(NC(=O)c2ccco2)c1,viability,[1],82.5%
same,Her2 level,[2],78.5% (inactive)
same,viability,[3],82.5% (inactive)
same,viability,[4],81.1% (inactive)
same,viability,[5],87.3% (inactive)
same,differential viability (reversal),[6]; H69AR cells + 2 uM doxorubicin,15.7% (inactive)
same,viability,[6]; [9],71.6%
same,viability,[6]; [10],87.3%
same,inhibition,[7],-3.16% (inactive)
same,inhibition,[8],2.86% (inactive)
CNC(=O)c1ccc(N(Cc2ccccc2C)S(C)(=O)=O)cc1,viability,[1],98%
same,Her2 level,[2],102% (inactive)
same,viability,[3],98% (inactive)
same,viability,[4],102% (inactive)
same,viability,[5],93.6% (inactive)
same,differential viability (reversal),[6]; H69AR cells + 2 uM doxorubicin,0.93% (inactive)
same,viability,[6]; [9],92.7%
same,viability,[6]; [10],93.6%
same,inhibition,[7],-3.87% (inactive)
same,inhibition,[8],-2.95% (inactive)
CCOc1cccc(OCCOCCN2CCCC2)c1,viability,[1],107%
same,Her2 level,[2],89% (inactive)
same,viability,[3],107% (inactive)
same,viability,[4],91.3% (inactive)
same,viability,[5],89.4% (inactive)
same,differential viability (reversal),[6]; H69AR cells + 2 uM doxorubicin,-1.11% (inactive)
same,viability,[6]; [9],90.5%
same,viability,[6]; [10],89.4%
same,inhibition,[7],-6.22% (inactive)
same,inhibition,[8],-3.17% (inactive)
COc1cccc(CNC(=O)C2CCN(S(=O)(=O)c3ccc(F)cc3)CC2)c1,viability,[1],128%
same,Her2 level,[2],98.5% (inactive)
same,viability,[3],128% (inactive)
same,viability,[4],95.1% (inactive)
same,viability,[5],97.5% (inactive)
same,differential viability (reversal),[6]; H69AR cells + 2 uM doxorubicin,-7.57% (inactive)
same,viability,[6]; [9],105%
same,viability,[6]; [10],97.5%
same,inhibition,[7],-2.37% (inactive)
same,inhibition,[8],0.48% (inactive)
COCCSc1nnc(NC(=O)Cc2ccccc2OC)s1,viability,[1],106%
same,Her2 level,[2],76% (inactive)
same,viability,[3],106% (inactive)
same,viability,[4],91% (inactive)
same,viability,[5],98.9% (inactive)
same,differential viability (reversal),[6]; H69AR cells + 2 uM doxorubicin,7.86% (inactive)
same,viability,[6]; [9],91%
same,viability,[6]; [10],98.9%
same,inhibition,[7],-5.39% (inactive)
same,inhibition,[8],-1.67% (inactive)
C=C(C)c1cccc(C(C)(C)NC(=O)Nc2ncccn2)c1,viability,[1],97.5%
same,Her2 level,[2],107% (inactive)
same,viability,[3],97.5% (inactive)
same,viability,[4],81% (inactive)
same,viability,[5],66.7% (inactive)
same,differential viability (reversal),[6]; H69AR cells + 2 uM doxorubicin,-9% (inactive)
same,viability,[6]; [9],75.7%
same,viability,[6]; [10],66.7%
same,inhibition,[7],-4.08% (inactive)
same,inhibition,[8],-4.73% (inactive)
CCNS(=O)(=O)c1c(C)cc(N2CCCC2=O)cc1C,viability,[1],95.5%
same,Her2 level,[2],109% (inactive)
same,viability,[3],95.5% (inactive)
same,viability,[4],112% (inactive)
same,viability,[5],98.8% (inactive)
same,differential viability (reversal),[6]; H69AR cells + 2 uM doxorubicin,8.17% (inactive)
same,viability,[6]; [9],90.6%
same,viability,[6]; [10],98.8%
same,inhibition,[7],-3.87% (inactive)
same,inhibition,[8],-1.31% (inactive)
COCCCNC(=O)c1ccc2c(c1)OCO2,viability,[1],96.5%
same,Her2 level,[2],93.5% (inactive)
same,viability,[3],96.5% (inactive)
same,viability,[4],89.9% (inactive)
same,viability,[5],89.8% (inactive)
same,differential viability (reversal),[6]; H69AR cells + 2 uM doxorubicin,-1.48% (inactive)
same,viability,[6]; [9],91.3%
same,viability,[6]; [10],89.8%
same,inhibition,[7],-2.76% (inactive)
same,inhibition,[8],5.74% (inactive)
O=C(CSc1n[nH]c(-c2cccs2)n1)N1CCN(S(=O)(=O)c2ccccc2)CC1,viability,[1],80.5%
same,Her2 level,[2],78.5% (inactive)
same,viability,[3],80.5% (inactive)
same,viability,[4],97.4% (inactive)
same,viability,[5],102% (inactive)
same,differential viability (reversal),[6]; H69AR cells + 2 uM doxorubicin,-3.67% (inactive)
same,viability,[6]; [9],106%
same,viability,[6]; [10],102%
same,inhibition,[7],0.91% (inactive)
same,inhibition,[8],9.84% (inactive)
CC1(C(=O)CSc2nc3ccccc3s2)CCC(=O)O1 (stereo not given),viability,[1],107%
same,Her2 level,[2],89% (inactive)
same,viability,[3],107% (inactive)
same,viability,[4],73.2% (inactive)
same,viability,[5],90.1% (inactive)
same,differential viability (reversal),[6]; H69AR cells + 2 uM doxorubicin,3.12% (inactive)
same,viability,[6]; [9],87%
same,viability,[6]; [10],90.1%
same,inhibition,[7],-7.4% (inactive)
same,inhibition,[8],-3.17% (inactive)
CCNC(=O)CC(=O)Nc1ccccc1C(=O)O,viability,[1],104%
same,Her2 level,[2],99.5% (inactive)
same,viability,[3],104% (inactive)
same,viability,[4],125% (inactive)
same,viability,[5],103% (inactive)
same,differential viability (reversal),[6]; H69AR cells + 2 uM doxorubicin,5.93% (inactive)
same,viability,[6]; [9],96.9%
same,viability,[6]; [10],103%
same,inhibition,[7],-5.95% (inactive)
same,inhibition,[8],-2.67% (inactive)
